The target in data set [1] is T1, α4β1 integrin (Homo sapiens, UniProt P05556+P13612). Kind of data set: cell adhesion competitive inhibition assay. In kind it is cell-based. The gist of the method: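 Wells were coated with neutravidin, then loaded with biotinylated CS-1 to immobilize the ligand, and blocked with BSA. Molt-4 cells (human T-cell leukemia, α4β1-bearing) were incubated in the wells with test compound. Wells were washed, formalin-fixed and crystal violet-stained, and absorbance was read at 570 nm. Percent inhibition came from concentration-dependent curves.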

Data set [2] concerns Raji cells (human B-cell lymphoma) xenograft tumors. The data set is described as follows: animal biodistribution study for 7 in Raji xenograft mice. In kind it is in vivo, BALB/c nu/nu mice. The conditions noted are these: i.v. Summed up:
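Eleven female BALB/c nu/nu mice, 5–6 weeks old, were xenografted s.c. in the abdomen with 5 × 10⁶ Raji cells. Tumors were measured after three weeks. The ¹²⁵I-labeled test compound (4–6 μCi; 5 μg, 6 nmol) in normal saline was given i.v. via the tail vein. Mice were killed at 4, 24 and 48 h. Tissues were weighed and γ-counted (%ID/g). Mice were grouped afterwards by slow or fast blood clearance.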

Data set [3] concerns the target T1, α4β1 integrin. The data set is described as follows: in vitro binding studies of radioiodinated 8. The conditions noted are these: 125I-labelled.

T1 sequence (P13612 34-1032): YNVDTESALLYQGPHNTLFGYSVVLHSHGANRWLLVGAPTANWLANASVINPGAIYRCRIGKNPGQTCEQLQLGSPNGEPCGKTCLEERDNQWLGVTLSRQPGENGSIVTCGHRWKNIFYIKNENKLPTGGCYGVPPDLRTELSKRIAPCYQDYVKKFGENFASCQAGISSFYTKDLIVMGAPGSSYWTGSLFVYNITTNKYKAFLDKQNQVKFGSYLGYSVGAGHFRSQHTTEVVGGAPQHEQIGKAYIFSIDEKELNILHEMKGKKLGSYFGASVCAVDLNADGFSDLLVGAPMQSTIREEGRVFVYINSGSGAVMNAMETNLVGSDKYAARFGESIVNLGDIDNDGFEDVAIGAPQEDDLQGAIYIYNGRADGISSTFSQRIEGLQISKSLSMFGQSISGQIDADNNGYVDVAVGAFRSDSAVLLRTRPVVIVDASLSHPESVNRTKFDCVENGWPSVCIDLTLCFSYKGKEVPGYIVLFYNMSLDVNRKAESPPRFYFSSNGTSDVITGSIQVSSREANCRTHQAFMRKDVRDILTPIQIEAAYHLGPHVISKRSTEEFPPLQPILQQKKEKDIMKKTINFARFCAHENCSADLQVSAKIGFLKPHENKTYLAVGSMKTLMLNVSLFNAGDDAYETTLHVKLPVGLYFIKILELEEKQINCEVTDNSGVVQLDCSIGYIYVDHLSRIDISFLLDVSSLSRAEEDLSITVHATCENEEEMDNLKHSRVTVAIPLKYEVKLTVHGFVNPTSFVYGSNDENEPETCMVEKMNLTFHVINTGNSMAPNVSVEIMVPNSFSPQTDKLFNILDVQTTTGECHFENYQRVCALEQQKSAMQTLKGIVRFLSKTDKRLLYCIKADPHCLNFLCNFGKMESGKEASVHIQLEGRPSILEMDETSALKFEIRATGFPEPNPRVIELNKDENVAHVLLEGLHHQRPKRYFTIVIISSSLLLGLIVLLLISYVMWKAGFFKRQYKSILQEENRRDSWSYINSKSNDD
T1 sequence (P05556 21-798): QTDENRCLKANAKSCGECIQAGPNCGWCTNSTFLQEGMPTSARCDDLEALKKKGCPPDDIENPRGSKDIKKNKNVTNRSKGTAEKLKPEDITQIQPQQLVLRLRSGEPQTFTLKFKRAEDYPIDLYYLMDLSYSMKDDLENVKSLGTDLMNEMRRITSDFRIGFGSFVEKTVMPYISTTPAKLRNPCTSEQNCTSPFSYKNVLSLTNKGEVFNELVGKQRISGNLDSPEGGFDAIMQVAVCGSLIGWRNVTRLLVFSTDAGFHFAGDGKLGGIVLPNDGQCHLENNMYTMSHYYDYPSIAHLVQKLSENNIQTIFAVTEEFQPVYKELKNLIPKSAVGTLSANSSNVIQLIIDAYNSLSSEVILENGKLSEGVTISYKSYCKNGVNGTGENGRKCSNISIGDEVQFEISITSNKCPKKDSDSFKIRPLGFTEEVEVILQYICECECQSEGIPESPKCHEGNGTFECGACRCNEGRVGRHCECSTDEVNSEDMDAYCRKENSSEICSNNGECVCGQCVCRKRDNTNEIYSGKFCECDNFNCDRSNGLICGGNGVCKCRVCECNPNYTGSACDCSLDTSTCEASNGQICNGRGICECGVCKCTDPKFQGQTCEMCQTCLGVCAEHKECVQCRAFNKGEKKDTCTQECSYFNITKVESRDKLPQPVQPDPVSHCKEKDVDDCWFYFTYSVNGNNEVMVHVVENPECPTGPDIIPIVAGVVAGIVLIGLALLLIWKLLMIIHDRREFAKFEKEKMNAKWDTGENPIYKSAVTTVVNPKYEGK

Regarding `NC(=O)C1(NC(=O)[C@H](CCCC(=O)O)NC(=O)[C@H](CCCCNC(=O)/C=C/c2cccnc2)NC(=O)c2ccc(Nc3nc4cc(Br)ccc4[nH]3)cc2)CCCCC1` [compound 5, (S)-5-[(S)-2-{4-(5-Bromo-1H-benzo[d]imidazol-2-ylamino}benzamido]-6-[(E)-3-(pyridin-3-yl)-acrylamido}hexanamido]-6-(1-carbamoylcyclohexylamino)-6-oxo-hexanoic Acid], the “fold less potent than previous leads” value on α4β1 integrin [1] (compared with previous leads) is 2 fold.

Take `NC(=O)C1(NC(=O)[C@H](CCC(=O)O)NC(=O)[C@H](CCCCNC(=O)/C=C/c2cccnc2)NC(=O)c2ccc(Nc3nc4cc([125I])ccc4[nH]3)cc2)CCCCC1` [compound 7, [^125I]-(S)-6-(1-Carbamoylcyclohexylamino)-5-[(S)-2-{4-(5-iodo-1H-benzo[d]imidazol-2-ylamino)-benzamido]-6-[(E)-3-(pyridin-3-yl)acrylamido}hexanamido]-6-oxo-hexanoic Acid]: the “major dose accumulated in liver, spleen and marrow” value in data set [2] (fast blood clearance mice (3 at 24 h, 2 at 48 h)) is recorded as 25 % ID/g. Further, the tumor uptake entry is “less than 1.5 % ID/g” in data set [2] (fast blood clearance mice) and “greater than 6 % ID/g” in data set [2] (slow blood clearance mice). The “still circulating in the blood” value in data set [2] (slow blood clearance mice (2 at 24 h, 1 at 48 h)) is given as “approximately 15%”. Moreover, the “liver, spleen and marrow uptakes” value in data set [2] (slow blood clearance mice, 48 h) is “less than 8 % ID/g”. The “reduced in vitro affinity for α4β1 integrin compared to the bromo analogue 5” value at α4β1 integrin [1] (compared with 5) is “nearly ten-fold”.

The compound `NC(=O)[C@H](Cc1ccc(O)c([125I])c1)C(=O)NC(=O)C1(NC(=O)[C@H](CCC(=O)O)NC(=O)[C@H](CCCCNC(=O)/C=C/c2cccnc2)NC(=O)c2ccc(Nc3nc4cc(Br)ccc4[nH]3)cc2)CCCCC1` [compound 8, [^125I]-(S)-6-[1-{(S)-3-Amino-2-(4-hydroxy-3-iodobenzyl)-3-oxopropanoyl-carbamoyl}cyclohexylamino]-5-[(S)-2-{4-(5-bromo-1H-benzo[d]imidazol-2-ylamino)benzamido]-6-[(E)-3-(pyridin-3-yl)-acrylamido}hexanamido]-6-oxohexanoic Acid] gave an in vitro binding on α4β1 integrin [3] of less than 4%.

Consider “(S)-6-(1-Carbamoylcyclohexylamino)-5-[(S)-2-{4-(5-iodo-1H-benzo[d]imidazol-2-ylamino)benz-amido]-6-[(E)-3-(pyridin-3-yl)acrylamido}hexanamido]-6-oxohexanoic Acid [compound 6]”, for which, at α4β1 integrin [1] (compared with 3, 4, 5), the “fold less potent than the fluoro (3), chloro (4), and bromo (5) analogues” value is “approximately 10 fold”. Also, the “fold more potent than the unsubstituted (15a) and methyl analogues (15b)” value at α4β1 integrin [1] (compared with 15a, 15b) is on record as 100 fold.

The values above are taken from publication PMC3166240 (Cancer research, 2010).
